Results taken from ChEMBL document CHEMBL1275432, “Daptomycin is effective in treatment of experimental endocarditis due to methicillin-resistant and glycopeptide-intermediate Staphylococcus aureus” (Antimicrob Agents Chemother, 2008).
In brackets after ≈: the same amount, converted by molar mass. Activity calls are given as the source filed them.

Columns and labels:
[1] = Terminal half-life in New Zealand White rabbit at 1 g, iv administered every 12 hrs; format: ADME, organism-based, Oryctolagus cuniculus; settings: in vivo
How it was run: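 The vancomycin line simulated 1 g i.v. q 12 h (30 mg/kg/day in 2 doses). The daptomycin line simulated 6 mg/kg q 24 h. Parameters came from an open 2-compartment model. Daptomycin was measured by disk-plate bioassay with Micrococcus luteus ATCC 9341 (sensitivity 0.5 µg/ml). Vancomycin was measured by latex-boosted immunoturbidimetry (LOD 0.8 µg/ml).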

Staphylococcus aureus [2] = test: Bacteriostatic activity against methicillin-resistant Staphylococcus aureus 277 at 0.5 to 4 times MIC by time-kill experiment; format: functional, organism-based
How it was run: (§1)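 Time-kill curves per CLSI, run in duplicate. Inoculum was 10^5 CFU/ml, with drug at 0.5–4× MIC. Viable counts were taken at 0, 4 and 24 h. Bactericidal was defined as a ≥3-log CFU reduction at 24 h versus the initial inoculum.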

Staphylococcus aureus [3] = test: Bacteriostatic activity against glycopeptide-intermediate Staphylococcus aureus ATCC 700788 at 0.5 to 4 times MIC by time-kill experiment; format: functional, organism-based; how it was run: as §1
[4] = Cmin in New Zealand White rabbit infected with glycopeptide-intermediate Staphylococcus aureus after 24 hrs; format: ADME, organism-based, Oryctolagus cuniculus; settings: in vivo, read-out: Cmin
How it was run: (§2)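 Trough serum concentrations were taken in rabbits with catheter-induced aortic valve endocarditis. Infection was 1 ml i.v. via the marginal ear vein: 7 × 10^5 CFU/ml for MRSA or 8 × 10^5 CFU/ml for GISA. Human-simulating pump infusion started 18 h after infection and ran 48 h. Daptomycin was assayed by M. luteus bioassay, vancomycin by immunoturbidimetry.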

[5] = Terminal half-life in human serum at 1 g, iv administered every 12 hrs; format: ADME, organism-based
[6] = Plasma protein binding in New Zealand White rabbit plasma at 1 g, iv administered every 12 hrs; format: ADME, organism-based, Oryctolagus cuniculus; settings: read-out: PPB (converted)
[7] = Cmin in New Zealand White rabbit infected with methicillin-resistant Staphylococcus aureus after 24 hrs; format: ADME, organism-based, Oryctolagus cuniculus; settings: in vivo, read-out: Cmin; how it was run: as §2
Staphylococcus aureus [8] = test: Antimicrobial activity against methicillin-resistant Staphylococcus aureus after 72 hrs by Etest; format: functional
Staphylococcus aureus [9] = test: Antimicrobial activity against glycopeptide-intermediate Staphylococcus aureus ATCC 700788 by microdilution method; format: functional
How it was run: (§3)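 Broth microdilution MIC and MBC per CLSI in cation-adjusted Mueller-Hinton broth. For daptomycin, the broth was adjusted to 50 µg/ml calcium. S. aureus ATCC 29213 was the control strain.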

Staphylococcus aureus [10] = test: Bactericidal activity against methicillin-resistant Staphylococcus aureus 277 at 0.5 to 4 times MIC by time-kill experiment; format: functional, organism-based; how it was run: as §1
Staphylococcus aureus [11] = test: Antimicrobial activity against methicillin-resistant Staphylococcus aureus 277 by microdilution method; format: functional; how it was run: as §3
[12] = Plasma protein binding in New Zealand White rabbit plasma at 6 mg/kg, iv administered every 24 hrs; format: ADME, organism-based, Oryctolagus cuniculus; set-up: dose 6 mg/kg, route intravenous; settings: read-out: PPB (converted)
Staphylococcus aureus [13] = test: Antimicrobial activity against methicillin-resistant Staphylococcus aureus by Etest; format: functional
Staphylococcus aureus [14] = test: Bactericidal activity against glycopeptide-intermediate Staphylococcus aureus ATCC 700788 at 0.5 to 4 times MIC by time-kill experiment; format: functional, organism-based; how it was run: as §1
[15] = AUC in human serum at 6 mg/kg, iv administered every 24 hrs; format: ADME, organism-based; set-up: dose 6 mg/kg, route intravenous
[16] = Cmax in human serum at 6 mg/kg, iv administered every 24 hrs; format: ADME, organism-based; set-up: dose 6 mg/kg, route intravenous
[17] = Terminal half-life in human serum at 6 mg/kg, iv administered every 24 hrs; format: ADME, organism-based; set-up: dose 6 mg/kg, route intravenous
[18] = Plasma protein binding in human serum at 6 mg/kg, iv administered every 24 hrs; format: ADME, organism-based; set-up: dose 6 mg/kg, route intravenous; settings: read-out: PPB (converted)

Molecule | half-life [1] | Activity (Staphylococcus aureus [2]) | Activity (Staphylococcus aureus [3]) | concentration at 24 h [4] | half-life [5] | fraction unbound at 12 h [6] | concentration at 24 h [7] | MIC (Staphylococcus aureus [8]) | MBC (Staphylococcus aureus [9]) | MIC (Staphylococcus aureus [9]) | Activity (Staphylococcus aureus [10]) | MIC (Staphylococcus aureus [11]) | fraction unbound at 24 h [12] | MIC (Staphylococcus aureus [13]) | Activity (Staphylococcus aureus [14]) | AUC at 24 h [15] | Cmax [16] | half-life [17] | fraction unbound at 24 h [18]
CN[C@H](CC(C)C)C(=O)N[C@H]1C(=O)N[C@@H](CC(N)=O)C(=O)N[C@H]2C(=O)N[C@H]3C(=O)N[C@H](C(=O)N[C@H](C(=O)O)c4cc(O)cc(O)c4-c4cc3ccc4O)[C@H](O)c3ccc(c(Cl)c3)Oc3cc2cc(c3O[C@@H]2O[C@H](CO)[C@@H](O)[C@H](O)[C@H]2O[C@H]2C[C@](C)(N)[C@H](O)[C@H](C)O2)Oc2ccc(cc2Cl)[C@H]1O [VANCOMYCIN] | 1.3 h | Active | Active | 20000 ng/mL | 4.8 h | 0.35 | 20000 ng/mL | 8 µg/mL (≈ 5.52 µM) |  |  |  |  |  |  |  |  |  |  | 
CCCCCCCCCC(=O)N[C@@H](Cc1c[nH]c2ccccc12)C(=O)N[C@H](CC(N)=O)C(=O)N[C@@H](CC(=O)O)C(=O)N[C@@H]1C(=O)NCC(=O)N[C@@H](CCCN)C(=O)N[C@@H](CC(=O)O)C(=O)N[C@H](C)C(=O)N[C@@H](CC(=O)O)C(=O)NCC(=O)N[C@H](CO)C(=O)N[C@@H]([C@H](C)CC(=O)O)C(=O)N[C@@H](CC(=O)c2ccccc2N)C(=O)O[C@@H]1C |  |  |  |  |  |  |  | 0.5 µg/mL (≈ 0.309 µM) | 1 µg/mL (≈ 0.617 µM) | 0.5 µg/mL (≈ 0.309 µM) | Active | 0.12 µg/mL (≈ 0.074 µM) | 0.1 | 0.12 µg/mL (≈ 0.074 µM) | Active | 974 µg·h/mL | 86000 ng/mL | 9.5 h | 0.08
GENTAMICIN |  |  |  |  |  |  |  |  | 128 µg/mL | 0.25 µg/mL |  |  |  |  |  |  |  |  | 
